Test results published in ChEMBL document CHEMBL1811874, “The effect of sulfonate leaving groups on the hypoxia-selective toxicity of nitro analogs of the duocarmycins” (Bioorg Med Chem, 2011).
Converted amounts (≈) assume the structure as drawn. Each block holds one compound with its values, some of them ahead of it.

What was measured:
HT-29 [1] = experiment: Cytotoxicity against human HT-29 cells assessed as reduction of cell density incubated for 4 hrs in oxic (aerobic) condition measured 5 days post dose by SRB assay; assay type: functional, cell-based
In short: (§1)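 Log-phase monolayers given a 4 h drug exposure under aerobic (20% O₂) or anoxic (<20 ppm O₂) conditions. Cells were then stained with sulforhodamine B 5 days later. IC50 was interpolated as the concentration that cut cell density to 50% of same-plate controls. Values are means of two to seven experiments.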

SK-OV-3 [2] = experiment: Cytotoxicity against human SKOV3 cells assessed as reduction of cell density incubated for 4 hrs in hypoxic (anoxic) condition measured 5 days post dose by SRB assay; assay type: functional, cell-based; in short: as §1
HT-29 [3] = experiment: Hypoxic cytotoxicity ratio, ratio of IC50 for human HT-29 cells in oxic (aerobic) condition to IC50 for human HT-29 cells in hypoxic (anoxic) conditions; assay type: functional
In short: (§2)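 HCR was calculated as IC50(oxic)/IC50(hypoxic) after 4 h drug exposure at 20% O₂ or <20 ppm O₂, with SRB read-out 5 days later.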

SK-OV-3 [4] = experiment: Cytotoxicity against human SKOV3 cells assessed as reduction of cell density incubated for 4 hrs in oxic (aerobic) condition measured 5 days post dose by SRB assay; assay type: functional, cell-based; in short: as §1
HT-29 [5] = experiment: Cytotoxicity against human HT-29 cells assessed as reduction of cell density incubated for 4 hrs in hypoxic (anoxic) condition measured 5 days post dose by SRB assay; assay type: functional, cell-based; in short: as §1
[6] = Solubility in alphaMEM culture medium containing 5% FCS at 22 degC; assay type: physicochemical
In short: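 Solubility was measured in αMEM with 5% FCS, equilibrated with 5% CO₂/air, at 22 °C.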

SK-OV-3 [7] = experiment: Hypoxic cytotoxicity ratio, ratio of IC50 for human SKOV3 cells in oxic (aerobic) condition to IC50 for human SKOV3 cells in hypoxic (anoxic) conditions; assay type: functional; in short: as §2
SiHa [8] = experiment: Cytotoxicity against human SiHa cells assessed as reduction of cell density incubated for 4 hrs in hypoxic (anoxic) condition measured 5 days post dose by SRB assay; assay type: functional, cell-based; in short: as §1
A-375 [9] = experiment: Hypoxic cytotoxicity ratio, ratio of IC50 for human A375 cells in oxic (aerobic) condition to IC50 for human A375 cells in hypoxic (anoxic) conditions; assay type: functional; in short: as §2
HCT-116 [10] = experiment: Hypoxic cytotoxicity ratio, ratio of IC50 for human HCT116 cells in oxic (aerobic) condition to IC50 for human HCT116 cells in hypoxic (anoxic) conditions; assay type: functional; in short: as §2
PC-3 [11] = experiment: Cytotoxicity against human PC3 cells assessed as reduction of cell density incubated for 4 hrs in hypoxic (anoxic) condition measured 5 days post dose by SRB assay; assay type: functional, cell-based; in short: as §1
C-33-A [12] = experiment: Cytotoxicity against human C33A cells assessed as reduction of cell density incubated for 4 hrs in oxic (aerobic) condition measured 5 days post dose by SRB assay; assay type: functional, cell-based; in short: as §1
HCT-116 [13] = experiment: Cytotoxicity against human HCT116 cells assessed as reduction of cell density incubated for 4 hrs in hypoxic (anoxic) condition measured 5 days post dose by SRB assay; assay type: functional, cell-based; in short: as §1
C-33-A [14] = experiment: Cytotoxicity against human C33A cells assessed as reduction of cell density incubated for 4 hrs in hypoxic (anoxic) condition measured 5 days post dose by SRB assay; assay type: functional, cell-based; in short: as §1
[15] = Cytotoxicity against human H1299 cells assessed as reduction of cell density incubated for 4 hrs in hypoxic (anoxic) condition measured 5 days post dose by SRB assay; assay type: functional, cell-based; details: NCI-H1299; in short: as §1
A549 [16] = experiment: Cytotoxicity against human A549 cells ells over-expressing human NADPH/cytochrome P450 oxidoreductase assessed as reduction of cell density incubated for 4 hrs in hypoxic (anoxic) condition measured 5 days post dose by SRB assay; assay type: functional, cell-based; in short: as §1
A549 [17] = experiment: Hypoxic cytotoxicity ratio, ratio of IC50 for human A549 cells in oxic (aerobic) condition to IC50 for human A549 cells in hypoxic (anoxic) conditions; assay type: functional; in short: as §2
[18] = Cytotoxicity against human H1299 cells assessed as reduction of cell density incubated for 4 hrs in oxic (aerobic) condition measured 5 days post dose by SRB assay; assay type: functional, cell-based; details: NCI-H1299; in short: as §1
NCI-H460 [19] = experiment: Cytotoxicity against human H460 cells assessed as reduction of cell density incubated for 4 hrs in hypoxic (anoxic) condition measured 5 days post dose by SRB assay; assay type: functional, cell-based; in short: as §1
SiHa [20] = experiment: Cytotoxicity against human SiHa cells assessed as reduction of cell density incubated for 4 hrs in oxic (aerobic) condition measured 5 days post dose by SRB assay; assay type: functional, cell-based; in short: as §1
A549 [21] = experiment: Cytotoxicity against human A549 cells assessed as reduction of cell density incubated for 4 hrs in oxic (aerobic) condition measured 5 days post dose by SRB assay; assay type: functional, cell-based; in short: as §1
NCI-H460 [22] = experiment: Cytotoxicity against human H460 cells assessed as reduction of cell density incubated for 4 hrs in oxic (aerobic) condition measured 5 days post dose by SRB assay; assay type: functional, cell-based; in short: as §1
A549 [23] = experiment: Hypoxic cytotoxicity ratio, ratio of IC50 for human A549 cells ells over-expressing human NADPH/cytochrome P450 oxidoreductase in oxic (aerobic) condition to IC50 for human A549 cells ells over-expressing human NADPH/cytochrome P450 oxidoreductase in hypoxic (anoxic) conditions; assay type: functional; in short: as §2
SiHa [24] = experiment: Hypoxic cytotoxicity ratio, ratio of IC50 for human SiHa cells in oxic (aerobic) condition to IC50 for human SiHa cells in hypoxic (anoxic) conditions; assay type: functional; in short: as §2
PC-3 [25] = experiment: Hypoxic cytotoxicity ratio, ratio of IC50 for human PC3 cells in oxic (aerobic) condition to IC50 for human PC3 cells in hypoxic (anoxic) conditions; assay type: functional; in short: as §2
A-375 [26] = experiment: Cytotoxicity against human A375 cells assessed as reduction of cell density incubated for 4 hrs in oxic (aerobic) condition measured 5 days post dose by SRB assay; assay type: functional, cell-based; in short: as §1
A549 [27] = experiment: Cytotoxicity against human A549 cells assessed as reduction of cell density incubated for 4 hrs in hypoxic (anoxic) condition measured 5 days post dose by SRB assay; assay type: functional, cell-based; in short: as §1
A-375 [28] = experiment: Cytotoxicity against human A375 cells assessed as reduction of cell density incubated for 4 hrs in hypoxic (anoxic) condition measured 5 days post dose by SRB assay; assay type: functional, cell-based; in short: as §1
HCT-116 [29] = experiment: Cytotoxicity against human HCT116 cells assessed as reduction of cell density incubated for 4 hrs in oxic (aerobic) condition measured 5 days post dose by SRB assay; assay type: functional, cell-based; in short: as §1
A549 [30] = experiment: Cytotoxicity against human A549 cells over-expressing human NADPH/cytochrome P450 oxidoreductase assessed as reduction of cell density incubated for 4 hrs in oxic (aerobic) condition measured 5 days post dose by SRB assay; assay type: functional, cell-based; in short: as §1
C-33-A [31] = experiment: Hypoxic cytotoxicity ratio, ratio of IC50 for human C33A cells in oxic (aerobic) condition to IC50 for human C33A cells in hypoxic (anoxic) conditions; assay type: functional; in short: as §2
PC-3 [32] = experiment: Cytotoxicity against human PC3 cells assessed as reduction of cell density incubated for 4 hrs in oxic (aerobic) condition measured 5 days post dose by SRB assay; assay type: functional, cell-based; in short: as §1
[33] = Hypoxic cytotoxicity ratio, ratio of IC50 for human H1299 cells in oxic (aerobic) condition to IC50 for human H1299 cells in hypoxic (anoxic) conditions; assay type: functional, NCI-H1299; in short: as §2
NCI-H460 [34] = experiment: Hypoxic cytotoxicity ratio, ratio of IC50 for human H460 cells in oxic (aerobic) condition to IC50 for human H460 cells in hypoxic (anoxic) conditions; assay type: functional; in short: as §2

Compound: COc1cc2cc(C(=O)N3CC(COS(C)(=O)=O)c4c3cc([N+](=O)[O-])c3ccccc43)[nH]c2c(OC)c1OC (configuration not stated)
IC50 (HT-29 [1]): 1500 nM
IC50 (SK-OV-3 [2]): 140 nM
Ratio IC50 (HT-29 [3]): 4.6
IC50 (SK-OV-3 [4]): 2200 nM
IC50 (HT-29 [5]): 310 nM
solubility [6]: 69 µM (≈ 38.3 µg/mL)
Ratio IC50 (SK-OV-3 [7]): 39

Compound: COc1cc2cc(C(=O)N3CC(COS(=O)(=O)C4CCCCC4)c4c3cc([N+](=O)[O-])c3ccccc43)[nH]c2c(OC)c1OC (configuration not stated)
IC50 (HT-29 [1]): 9900 nM
IC50 (SK-OV-3 [2]): 190 nM
Ratio IC50 (HT-29 [3]): 26
IC50 (SK-OV-3 [4]): 16000 nM
IC50 (HT-29 [5]): 440 nM
solubility [6]: 70 µM (≈ 43.7 µg/mL)
Ratio IC50 (SK-OV-3 [7]): 146

Compound: CN(C)CCOc1ccc2[nH]c(C(=O)N3CC(COS(=O)(=O)C4CCCCC4)c4c3cc([N+](=O)[O-])c3ccccc43)cc2c1 (configuration not stated)
IC50 (HT-29 [1]): 410 nM
IC50 (SK-OV-3 [2]): 300 nM
Ratio IC50 (HT-29 [3]): 2.3
IC50 (SK-OV-3 [4]): 470 nM
IC50 (HT-29 [5]): 200 nM
solubility [6]: 22 µM (≈ 13.7 µg/mL)
Ratio IC50 (SK-OV-3 [7]): 1.5

The next lines start with results.

solubility [6]: 17 µM (≈ 10.7 µg/mL)
Compound: COc1cc2cc(C(=O)N3CC(COS(=O)(=O)Cc4ccccc4)c4c3cc([N+](=O)[O-])c3ccccc43)[nH]c2c(OC)c1OC (configuration not stated)
IC50 (SiHa [8]): 450 nM
Ratio IC50 (A-375 [9]): 4.12
Ratio IC50 (HCT-116 [10]): 12.1
IC50 (PC-3 [11]): 210 nM
IC50 (C-33-A [12]): 430 nM
IC50 (HCT-116 [13]): 50 nM
IC50 (C-33-A [14]): 33 nM
IC50 [15]: 160 nM
IC50 (A549 [16]): 95 nM
Ratio IC50 (A549 [17]): 3.73
IC50 [18]: 510 nM
IC50 (HT-29 [1]): 9800 nM
IC50 (SK-OV-3 [2]): 82 nM
IC50 (NCI-H460 [19]): 100 nM
IC50 (SiHa [20]): 3000 nM
IC50 (A549 [21]): 1080 nM
IC50 (NCI-H460 [22]): 250 nM
Ratio IC50 (A549 [23]): 16.5
Ratio IC50 (SiHa [24]): 30.1
Ratio IC50 (HT-29 [3]): 37
IC50 (SK-OV-3 [4]): 12000 nM
IC50 (HT-29 [5]): 360 nM
Ratio IC50 (PC-3 [25]): 10.2
IC50 (A-375 [26]): 1230 nM
IC50 (A549 [27]): 400 nM
IC50 (A-375 [28]): 410 nM
IC50 (HCT-116 [29]): 530 nM
IC50 (A549 [30]): 930 nM
Ratio IC50 (C-33-A [31]): 15.6
IC50 (PC-3 [32]): 1900 nM
Ratio IC50 [33]: 3.6
Ratio IC50 (SK-OV-3 [7]): 246
Ratio IC50 (NCI-H460 [34]): 7.19

solubility [6]: 91 µM (≈ 57.2 µg/mL)
Compound: CN(C)CCOc1ccc2[nH]c(C(=O)N3CC(COS(=O)(=O)Cc4ccccc4)c4c3cc([N+](=O)[O-])c3ccccc43)cc2c1 (configuration not stated)
IC50 (HT-29 [1]): 240 nM
IC50 (SK-OV-3 [2]): 150 nM
Ratio IC50 (HT-29 [3]): 4
IC50 (SK-OV-3 [4]): 270 nM
IC50 (HT-29 [5]): 80 nM
Ratio IC50 (SK-OV-3 [7]): 1.8
